Consider four compounds from ChEMBL document CHEMBL4311979, “Structural isomers of cinnamic hydroxamic acids block HCV replication via different mechanisms” (Eur J Med Chem, 2019).

Data set [1] addresses T1, Histone deacetylase 8 (Homo sapiens) (UniProt Q9BY41).
T1 sequence (whole entry): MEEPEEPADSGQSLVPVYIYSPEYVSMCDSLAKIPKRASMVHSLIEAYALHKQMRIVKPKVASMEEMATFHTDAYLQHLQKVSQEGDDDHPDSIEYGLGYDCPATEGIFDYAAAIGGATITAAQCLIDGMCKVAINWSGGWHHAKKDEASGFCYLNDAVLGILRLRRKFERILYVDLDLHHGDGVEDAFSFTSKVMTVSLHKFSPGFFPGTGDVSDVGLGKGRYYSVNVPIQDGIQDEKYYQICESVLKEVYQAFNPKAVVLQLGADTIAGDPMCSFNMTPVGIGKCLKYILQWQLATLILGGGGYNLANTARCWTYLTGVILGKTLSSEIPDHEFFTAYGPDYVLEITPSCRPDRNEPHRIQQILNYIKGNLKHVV
Put plainly: Inhibition of HDAC8 in human HuH7-luc/neo cells assessed as ratio of SMC3K105/106ac content to the content of unmodified SMC3 at 3 uM incubated for 24 hrs by Western blot analysis relative to control. The class given is cell-based. The method in brief:
(§1)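 Huh7-luc/neo cells were dosed after 24 h at 40-50% monolayer and exposed to compound for 24 h at 37 °C in 5% CO2. For α-tubulin and SMC3, cells were PBS-washed and lysed. Histone H3 was acid-extracted: TEB buffer with 0.5% Triton X-100, then 0.2 M HCl overnight at 4 °C, then neutralized. Western blots were blocked in 5% milk/PBST with overnight primary antibody at 4 °C. Values are acetylated/total normalized ratios versus control.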
Background: In western blotting, separated proteins are transferred to a membrane and probed.

Data set [2] deals with T2, Protein deacetylase HDAC6 (Homo sapiens) (UniProt Q9UBN7).
T2 sequence (whole entry): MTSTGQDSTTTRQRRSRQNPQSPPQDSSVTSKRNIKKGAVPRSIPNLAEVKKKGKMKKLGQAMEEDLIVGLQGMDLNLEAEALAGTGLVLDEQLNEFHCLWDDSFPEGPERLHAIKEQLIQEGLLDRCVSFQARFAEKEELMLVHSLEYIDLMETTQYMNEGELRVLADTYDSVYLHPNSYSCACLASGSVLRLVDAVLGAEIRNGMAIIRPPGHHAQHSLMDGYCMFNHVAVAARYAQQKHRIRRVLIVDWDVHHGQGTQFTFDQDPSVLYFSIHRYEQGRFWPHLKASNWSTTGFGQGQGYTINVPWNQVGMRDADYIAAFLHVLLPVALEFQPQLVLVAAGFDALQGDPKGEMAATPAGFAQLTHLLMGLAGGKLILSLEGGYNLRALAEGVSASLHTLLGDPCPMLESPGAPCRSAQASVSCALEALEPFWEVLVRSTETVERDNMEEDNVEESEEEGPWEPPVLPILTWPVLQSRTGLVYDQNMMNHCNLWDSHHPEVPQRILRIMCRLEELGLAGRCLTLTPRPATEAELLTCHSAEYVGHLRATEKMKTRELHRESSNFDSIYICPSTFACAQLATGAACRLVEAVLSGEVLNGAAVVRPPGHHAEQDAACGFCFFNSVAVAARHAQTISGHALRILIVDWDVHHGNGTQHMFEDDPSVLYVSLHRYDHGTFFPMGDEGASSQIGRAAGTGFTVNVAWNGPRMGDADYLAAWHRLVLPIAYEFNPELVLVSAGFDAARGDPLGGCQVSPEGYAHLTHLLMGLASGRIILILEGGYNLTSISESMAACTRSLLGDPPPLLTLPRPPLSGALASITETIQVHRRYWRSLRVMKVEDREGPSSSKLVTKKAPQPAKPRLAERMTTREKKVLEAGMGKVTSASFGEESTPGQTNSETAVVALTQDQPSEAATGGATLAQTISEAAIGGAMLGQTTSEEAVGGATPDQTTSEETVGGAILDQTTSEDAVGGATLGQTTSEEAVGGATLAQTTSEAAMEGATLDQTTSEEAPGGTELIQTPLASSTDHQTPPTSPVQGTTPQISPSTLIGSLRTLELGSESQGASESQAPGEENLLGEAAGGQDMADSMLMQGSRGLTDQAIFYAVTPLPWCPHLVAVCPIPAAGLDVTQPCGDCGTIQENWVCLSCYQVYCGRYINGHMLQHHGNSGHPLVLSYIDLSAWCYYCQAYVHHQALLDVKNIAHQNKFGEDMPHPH
Put plainly: Inhibition of HDAC6 in human HuH7-luc/neo cells assessed as ratio of alphaTubK40ac content to the content of unmodified alpha-tubulin at 3 uM incubated for 24 hrs by Western blot analysis relative to control. The format is cell-based. Summed up:
as §1

Data set [3] is described as follows: Therapeutic index, ratio of CC50 for human HuH7 cells to EC50 for HCV infected in human HuH7-luc/neo cells. The class given is toxicity, cell-based. Particulars: HuH7 cells (CC50) and HCV-infected HuH7-luc/neo cells (EC50).
Data set [4] has as its target T1, Histone deacetylase 8 (Homo sapiens). Put plainly: Inhibition of HDAC8 in human HuH7-luc/neo cells assessed as ratio of SMC3K105/106ac content to the content of unmodified SMC3 at 0.1 uM incubated for 24 hrs by Western blot analysis relative to control. The class given is cell-based. The method in brief: as §1
Data set [5] in a line: Cytotoxicity against human HuH7 cells assessed as reduction in cell viability incubated for 3 days by MTT assay. The class given is cell-based, Huh-7. Summed up: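 Huh7 cells were reseeded and dosed over a range of concentrations after 24 h (30-40% monolayer). Incubation was three days at 37 °C in 5% CO2, and viability was read by MTT. CC50 is the mean and standard deviation of at least six independent experiments.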
(In general: Formazan colour is commonly taken as a measure of viable cells.)

The target of data set [6] is T1, Histone deacetylase 8 (Homo sapiens). Put plainly: Inhibition of HDAC8 in human HuH7-luc/neo cells assessed as ratio of SMC3K105/106ac content to the content of unmodified SMC3 at 0.3 uM incubated for 24 hrs by Western blot analysis relative to control. The format is cell-based. The method in brief: as §1
Data set [7] concerns the target T2, Protein deacetylase HDAC6 (Homo sapiens). Put plainly: Inhibition of HDAC6 in human HuH7-luc/neo cells assessed as ratio of alphaTubK40ac content to the content of unmodified alpha-tubulin at 1 uM incubated for 24 hrs by Western blot analysis relative to control. The class given is cell-based. The method in brief: as §1
In data set [8] the target is T1, Histone deacetylase 8 (Homo sapiens). The data set is described as follows: Inhibition of HDAC8 in human HuH7-luc/neo cells assessed as ratio of SMC3K105/106ac content to the content of unmodified SMC3 at 10 uM incubated for 24 hrs by Western blot analysis relative to control. The format is cell-based. Summed up:
as §1

The test system of a further data set is Hepatitis C virus. Put plainly: Antiviral activity against HCV infected in human HuH7-luc/neo cells assessed as inhibition of viral replicon propagation incubated for 3 days by luciferase reporter gene assay. Particulars: 72 h. The format is functional, organism-based, Hepacivirus hominis. Summed up:
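Huh7-luc/neo cells carrying a full-length HCV replicon with a luciferase gene. Cells were reseeded without G418 and dosed at 30-40% monolayer (48 h) over a range of concentrations. Incubation was 72 h at 37 °C in 5% CO2. Cells were then PBS-washed and lysed, and luciferase chemiluminescence was read. EC50 is the mean and standard deviation of at least four independent experiments.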
Background: In antiviral work, replicon cells carry a viral genome segment that copies itself.

Data set [9] has as its target T1, Histone deacetylase 8 (Homo sapiens). The data set is described as follows: Inhibition of HDAC8 in human HuH7-luc/neo cells assessed as ratio of SMC3K105/106ac content to the content of unmodified SMC3 at 1 uM incubated for 24 hrs by Western blot analysis relative to control. The format is cell-based. Summed up:
as §1

Data set [10] has as its target T3, Histone deacetylase 1/2/3 (Homo sapiens) (UniProt Q13547+O15379+Q92769). Put plainly: Inhibition of HDAC1/2/3 in human HuH7-luc/neo cells assessed as ratio of H3K9/14ac content to the content of unmodified histone H3 at 3 uM incubated for 24 hrs by Western blot analysis relative to control. The class given is cell-based. Summed up:
as §1

Data set [11] concerns the target T3, Histone deacetylase 1/2/3 (Homo sapiens). The data set is described as follows: Inhibition of HDAC1/2/3 in human HuH7-luc/neo cells assessed as ratio of H3K9/14ac content to the content of unmodified histone H3 at 1 uM incubated for 24 hrs by Western blot analysis relative to control. The format is cell-based. The method in brief: as §1
For data set [12] the target is unchanged. The data set is described as follows: Inhibition of HDAC1/2/3 in human HuH7-luc/neo cells assessed as ratio of H3K9/14ac content to the content of unmodified histone H3 at 0.3 uM incubated for 24 hrs by Western blot analysis relative to control. The class given is cell-based. Summed up: as §1

By CC50 is commonly meant the concentration at which the toxic effect on the cells reaches its halfway point. Broadly, the EC50 is the concentration at which the effect is half-maximal. With `O=C(/C=C/c1ccccc1OCCOc1ccccc1)NO`, the fold change (FC) was 3.18 in data set [1]; 0.69 in data set [2]; 1.58 in [4]; 2.07 in data set [6]; 0.5 in [7]; 2.87 in [8]. For the same compound, the fold change (FC) amounted to 2.14 in [9], 1.94 in data set [10] and 1.47 in [11]. Moreover, the selectivity ratio in data set [3] came to 120. Moreover, in data set [5], the CC50 at 72 h amounted to 45 µM. In addition, in the data set with Hepatitis C virus, the EC50 stood at 0.37 µM.

Take `O=C(/C=C/c1ccccc1OCc1ccccc1)NO`: the fold change (FC) in data set [1] is 2.16; in data set [2], 1.99; in data set [4], 1.51; in [6], 1.19; in data set [7] it was 2.46; in data set [8], 3.14. In addition, the fold change (FC) was 1.61 in [9], 1.48 in data set [10] and 0.95 in data set [11]. Also, the selectivity ratio in data set [3] came to 120. Further, in data set [5], the 50% cytotoxic concentration (CC50) at 72 h was found to be 31 µM. Moreover, the EC50 in the data set with Hepatitis C virus amounted to 0.25 µM.

Turning to `O=C(/C=C/c1ccccc1Oc1ccccc1)NO`, the fold change (FC) in data set [1] was found to be 2.66; in data set [2], 1.01; in [4], 1.7; in [6] it was 2.03; in data set [7], 0.74; in data set [8] it was 3.14. Further, the fold change (FC) in [12] was 0.62; in data set [9] it was 2.15; in data set [10], 1.46; in [11], 0.9. Besides, the selectivity ratio in [3] is 165. For the same compound, the CC50 at 72 h in [5] amounted to 66 µM. The 50% effective concentration (EC50) in the data set with Hepatitis C virus worked out at 0.4 µM.

`O=C(/C=C/c1ccccc1OCCc1ccccc1)NO`: the fold change (FC) was 3.17 in data set [1]; 0.8 in [2]; 1.84 in [4]; 2.03 in data set [6]; 0.64 in data set [7]; 3.78 in [8]. Besides, the fold change (FC) in data set [9] came to 1.98; in [10], 4.34; in [11], 2.39. Besides, the selectivity ratio in data set [3] was 260. The CC50 at 72 h in data set [5] is 83 µM. Further, in the data set with Hepatitis C virus, the EC50 worked out at 0.32 µM.
